# Assay results taken from ChEMBL document CHEMBL4689842, “EUbOPEN Chemogenomics Library wave 1” (2021).
# Tested on: HEK-293T
# Assay: Multiplex assay against HEK293T;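 on Population Tubulin-Different-Phenotype (%): share of the cells with healthy nuclei that show this phenotype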
# Type: toxicity, cell-based
# Conditions: human
# How it was run: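 Four dyes were applied at seeding to live cells: Hoechst33342, BioTracker Green Microtubule Cytoskeleton Dye, MitoTracker Red and Annexin V Alexa Fluor 680. Imaging after compound addition used a CQ1 microscope at 37°C and 5% CO2. CellPathfinder machine-learning gating then sorted cells into Hoechst high-intensity objects or normal cells, normal cells into healthy, pyknosed or fragmented nuclei, and pyknosed cells into mitotic or apoptotic, with tubulin, mitochondrial-mass and membrane-permeability phenotypes given as per cents of healthy-nucleus cells.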
# [1] = 12 h, 1 µM, compound concentration 1 uM, replicate 1
# [2] = 12 h, 1 µM, compound concentration 1 uM, replicate 2
# [3] = 12 h, 10 µM, compound concentration 10 uM, replicate 1
# [4] = 12 h, 10 µM, compound concentration 10 uM, replicate 2
# [5] = 24 h, 1 µM, compound concentration 1 uM, replicate 1
# [6] = 24 h, 1 µM, compound concentration 1 uM, replicate 2
# [7] = 24 h, 10 µM, compound concentration 10 uM, replicate 1
# [8] = 24 h, 10 µM, compound concentration 10 uM, replicate 2
# [9] = 48 h, 1 µM, compound concentration 1 uM, replicate 1
# [10] = 48 h, 1 µM, compound concentration 1 uM, replicate 2
# [11] = 48 h, 10 µM, compound concentration 10 uM, replicate 1
# [12] = 48 h, 10 µM, compound concentration 10 uM, replicate 2
smiles,measurement,setting,value
CCc1nn(CCCN2CCN(c3cccc(Cl)c3)CC2)c(=O)n1CCOc1ccccc1.Cl [NEFAZODONE HYDROCHLORIDE],Population Apoptotic (%),[1],47%
same,Population Fragmented Nuclei (%),[1],7%
same,Population Healthy Nuclei (%),[1],45%
same,Population Hoechst High Intensity Objects (%),[1],10%
same,Population Membrane Permeable-Phenotype (%),[1],7%
same,Population Mitochondria Different-Phenotype (%),[1],88%
same,Population Mitotic Cells (%),[1],52%
same,Population Normal (%),[1],89%
same,Population Pyknosed Nuclei (%),[1],46%
same,Population Tubulin-Different-Phenotype (%),[1],72%
same,Population Apoptotic (%),[2],9%
same,Population Fragmented Nuclei (%),[2],5%
same,Population Healthy Nuclei (%),[2],34%
same,Population Hoechst High Intensity Objects (%),[2],3%
same,Population Membrane Permeable-Phenotype (%),[2],9%
same,Population Mitochondria Different-Phenotype (%),[2],54%
same,Population Mitotic Cells (%),[2],90%
same,Population Normal (%),[2],96%
same,Population Pyknosed Nuclei (%),[2],59%
same,Population Tubulin-Different-Phenotype (%),[2],49%
same,Population Apoptotic (%),[3],90%
same,Population Fragmented Nuclei (%),[3],29%
same,Population Hoechst High Intensity Objects (%),[3],21%
same,Population Mitochondria Different-Phenotype (%),[3],81%
same,Population Mitotic Cells (%),[3],9%
same,Population Normal (%),[3],78%
same,Population Pyknosed Nuclei (%),[3],53%
same,Population Tubulin-Different-Phenotype (%),[3],81%
same,Population Apoptotic (%),[4],83%
same,Population Fragmented Nuclei (%),[4],3%
same,Population Healthy Nuclei (%),[4],17%
same,Population Hoechst High Intensity Objects (%),[4],13%
same,Population Membrane Permeable-Phenotype (%),[4],0%
same,Population Mitochondria Different-Phenotype (%),[4],100%
same,Population Mitotic Cells (%),[4],16%
same,Population Normal (%),[4],86%
same,Population Pyknosed Nuclei (%),[4],78%
same,Population Tubulin-Different-Phenotype (%),[4],100%
same,Population Apoptotic (%),[5],50%
same,Population Fragmented Nuclei (%),[5],8%
same,Population Healthy Nuclei (%),[5],57%
same,Population Hoechst High Intensity Objects (%),[5],6%
same,Population Membrane Permeable-Phenotype (%),[5],3%
same,Population Mitochondria Different-Phenotype (%),[5],89%
same,Population Mitotic Cells (%),[5],50%
same,Population Normal (%),[5],93%
same,Population Pyknosed Nuclei (%),[5],34%
same,Population Tubulin-Different-Phenotype (%),[5],67%
same,Population Apoptotic (%),[6],23%
same,Population Fragmented Nuclei (%),[6],4%
same,Population Healthy Nuclei (%),[6],47%
same,Population Hoechst High Intensity Objects (%),[6],4%
same,Population Membrane Permeable-Phenotype (%),[6],8%
same,Population Mitochondria Different-Phenotype (%),[6],52%
same,Population Mitotic Cells (%),[6],76%
same,Population Normal (%),[6],95%
same,Population Pyknosed Nuclei (%),[6],47%
same,Population Tubulin-Different-Phenotype (%),[6],64%
same,Population Apoptotic (%),[7],90%
same,Population Fragmented Nuclei (%),[7],25%
same,Population Healthy Nuclei (%),[7],21%
same,Population Hoechst High Intensity Objects (%),[7],24%
same,Population Mitotic Cells (%),[7],9%
same,Population Normal (%),[7],75%
same,Population Pyknosed Nuclei (%),[7],52%
same,Population Apoptotic (%),[8],97%
same,Population Fragmented Nuclei (%),[8],6%
same,Population Healthy Nuclei (%),[8],19%
same,Population Hoechst High Intensity Objects (%),[8],10%
same,Population Membrane Permeable-Phenotype (%),[8],0%
same,Population Mitochondria Different-Phenotype (%),[8],100%
same,Population Mitotic Cells (%),[8],2%
same,Population Normal (%),[8],89%
same,Population Pyknosed Nuclei (%),[8],73%
same,Population Tubulin-Different-Phenotype (%),[8],100%
same,Population Apoptotic (%),[9],31%
same,Population Fragmented Nuclei (%),[9],7%
same,Population Healthy Nuclei (%),[9],77%
same,Population Hoechst High Intensity Objects (%),[9],5%
same,Population Membrane Permeable-Phenotype (%),[9],2%
same,Population Mitochondria Different-Phenotype (%),[9],49%
same,Population Mitotic Cells (%),[9],68%
same,Population Normal (%),[9],94%
same,Population Pyknosed Nuclei (%),[9],14%
same,Population Tubulin-Different-Phenotype (%),[9],44%
same,Population Apoptotic (%),[10],17%
same,Population Fragmented Nuclei (%),[10],4%
same,Population Healthy Nuclei (%),[10],72%
same,Population Hoechst High Intensity Objects (%),[10],1%
same,Population Membrane Permeable-Phenotype (%),[10],6%
same,Population Mitochondria Different-Phenotype (%),[10],27%
same,Population Mitotic Cells (%),[10],82%
same,Population Normal (%),[10],98%
same,Population Pyknosed Nuclei (%),[10],22%
same,Population Tubulin-Different-Phenotype (%),[10],49%
same,Population Apoptotic (%),[11],90%
same,Population Fragmented Nuclei (%),[11],21%
same,Population Healthy Nuclei (%),[11],33%
same,Population Hoechst High Intensity Objects (%),[11],15%
same,Population Membrane Permeable-Phenotype (%),[11],1%
same,Population Mitochondria Different-Phenotype (%),[11],98%
same,Population Mitotic Cells (%),[11],9%
same,Population Normal (%),[11],84%
same,Population Pyknosed Nuclei (%),[11],44%
same,Population Tubulin-Different-Phenotype (%),[11],94%
same,Population Apoptotic (%),[12],95%
same,Population Fragmented Nuclei (%),[12],6%
same,Population Healthy Nuclei (%),[12],27%
same,Population Hoechst High Intensity Objects (%),[12],12%
same,Population Membrane Permeable-Phenotype (%),[12],0%
same,Population Mitochondria Different-Phenotype (%),[12],100%
same,Population Mitotic Cells (%),[12],4%
same,Population Normal (%),[12],87%
same,Population Pyknosed Nuclei (%),[12],65%
same,Population Tubulin-Different-Phenotype (%),[12],100%
